Experimental data collected from several papers.
CDK9: Cyclin-dependent kinase 9 (CDK9, Homo sapiens, UniProt P50750)
CDK9 with cyclin T1: Cyclin-dependent kinase 9, with cyclin T1 (CDK9, Homo sapiens, UniProt P50750)
CDK9 with cyclin K: Cyclin-dependent kinase 9, with cyclin K (CDK9, Homo sapiens, UniProt P50750)

COc1cccc2c(NCc3ccccc3)nc(-n3c(N)nc4ccccc43)nc12  inhibition (CDK9; target engagement in cells; inhibitor; chemoproteomics; 20 mM): -14.5%
O=C1NC(=O)c2cc(Nc3ccc(F)cc3)c(Nc3ccc(F)cc3)cc21  remaining signal (CDK9 with cyclin T1; cell-free assay; 0.5 µM): 95.4%
COc1cc(Nc2cnc(C#N)c(O[C@H](C)CN(C)C)n2)ncc1-c1cnn(C)c1  remaining activity (CDK9 with cyclin T1; enzyme activity; inhibitor; radiometric; 1 µM): 84%
CCc1ccccc1C(=O)Nc1n[nH]c2c(C)c(F)c(C3C(C#N)=C(C)N(C)C(C)=C3C#N)cc12  remaining binding (CDK9; cell-free assay; competition with immobilised ligand; 1 µM): 94%
CCCS(=O)(=O)Nc1ccc(F)c(C(=O)c2c[nH]c3ncc(-c4ccc(Cl)cc4)cc23)c1F  inhibition (CDK9 with cyclin T1; enzyme activity; inhibitor; 1 µM): < 10%
CN1CC(Oc2cnc(C#N)cc2-c2ccn3nc(NC(=O)C4CC4)cc3c2)C1  inhibition (CDK9 with cyclin T1; enzyme activity; inhibitor; 1 µM): -15%
Cn1cncc1C1=CN(c2ncnc3[nH]cnc23)CCS1  inhibition (CDK9; enzyme activity; inhibitor; radiometric; 50 nM): 12.4%
CO[C@@H](C)c1c(Nc2ccc([C@H](N(C)C(=O)C3CCS(=O)(=O)CC3)C(F)(F)F)cc2)cnc2cc(Cl)nn12  remaining binding (CDK9; cell-free assay; competition with immobilised ligand; 1 µM): 85%
CCCCNc1ncc2c(-c3ccc(F)cc3)nn(C[C@H]3CC[C@H](N)CC3)c2n1  inhibition (CDK9; target engagement in cells; inhibitor; chemoproteomics; 20 mM): 29.3%
O=C1Nc2ccc(Cl)cc2C1=Cc1cc(Cl)c(O)c(Cl)c1  remaining signal (CDK9 with cyclin T1; cell-free assay; 0.5 µM): 95.2%
COc1cc(/C=C/C(=O)CC(=O)/C=C/c2ccc(O)c(OC)c2)ccc1O  activity vs control (CDK9 with cyclin T1; enzyme activity; inhibitor; 1 µM): 88%
Cc1cc(-n2nc(Cc3cc(F)cc(C(F)(F)F)c3)nc2C)ccc1C(N)=O  remaining binding (CDK9; cell-free assay; competition with immobilised ligand; 1 µM): 100%
CS(=O)(=O)CCNCc1ccc(-c2ccc3ncnc(Nc4ccc(OCc5cccc(F)c5)c(Cl)c4)c3c2)o1  remaining signal (CDK9 with cyclin K; cell-free assay; 0.5 µM): 103%
CCOc1cc(-c2nncn2C)ccc1Nc1ncc2cc(C)nc(NCC(C)(C)C)c2n1  inhibition (CDK9 with cyclin K; cell-free assay; TR-FRET; 1 µM): ≤ 15%
COc1cc(Cl)c(C(=O)N[C@@H](CN[C@H]2CC[C@@H](N)CC2)Cc2ccc(C#N)cc2)cc1-c1ccc(CN[C@H](C)c2ccc(C)cc2)o1  remaining activity (CDK9 with cyclin T1; enzyme activity; inhibitor; 1 µM): 99%
Cc1ccc(NC(=O)c2ccc(CN3CCN(C)CC3)cc2)cc1Nc1nc(-c2cccnc2)cs1  remaining signal (CDK9 with cyclin T1; cell-free assay; 0.5 µM): 99.2%
CN(C)CC#Cc1ccc(OCCCc2sc(N3CCc4cccc(C(=O)Nc5nc6ccccc6s5)c4C3)nc2C(=O)O)c(F)c1  remaining binding (CDK9; cell-free assay; competition with immobilised ligand; 1 µM): 94%
O=C(CSc1nc2nccnc2c(=O)n1CCc1ccccc1)Nc1nccs1  inhibition (CDK9 with cyclin K; enzyme activity; inhibitor; 10 µM): -8%
CN(C)C1CCN(CC#Cc2nn(C3CCCC3)c3nc(NCc4ccccc4)ncc23)C1 (centres unmarked)  inhibition (CDK9 with cyclin T1; enzyme activity; inhibitor; FRET; 10 µM): -12%
CCC(=O)N[C@@H]1CC[C@H](C(=O)N(C)c2ccc(-c3nc4ccccc4o3)cc2)C1  remaining binding (CDK9; cell-free assay; competition with immobilised ligand; 1 µM): 100%
Cc1ccc(C(=O)Nc2ccc(CN3CCN(C)CC3)c(C(F)(F)F)c2)cc1C#Cc1cnc2cccnn12  remaining activity (CDK9; enzyme activity; inhibitor; 23.5 nM): 96%
Cc1ccc(Nc2nccc(N(C)c3ccc4c(C)n(C)nc4c3)n2)cc1S(N)(=O)=O  remaining activity (CDK9 with cyclin T1; enzyme activity; inhibitor; 0.5 µM): 91.5%
CNC(=O)c1cc(Oc2ccc(NC(=O)Nc3ccc(Cl)c(C(F)(F)F)c3)cc2)ccn1  inhibition (CDK9 with cyclin T1; enzyme activity; inhibitor; 10 µM): -6%
CCCOc1ccc([C@H]2[C@H](C(=O)O)[C@@H](c3ccc4c(c3)OCO4)CN2CC(=O)Nc2c(CC)cccc2CC)cc1  remaining binding (CDK9; cell-free assay; competition with immobilised ligand; 1 µM): 88%
CC(C)(C)c1nc(-c2cccc(NS(=O)(=O)c3c(F)cccc3F)c2F)c(-c2ccnc(N)n2)s1  remaining activity (CDK9 with cyclin T1; enzyme activity; inhibitor; radiometric; 1 µM): 106%
CCN(CC)CCNC(=O)c1c(C)[nH]c(/C=C2\C(=O)Nc3ccc(F)cc32)c1C  inhibition (CDK9 with cyclin T1; enzyme activity; inhibitor; 10 µM): 37%
CC(C)(C)c1nc2c(s1)c1nc(N)ncc1c1ccc(NS(=O)(=O)c3c(F)cccc3F)c(F)c12  remaining activity (CDK9 with cyclin K; enzyme activity; inhibitor; radiometric; 1 µM): 93%
N#CCCc1ccc2c(c1)-c1[nH]c3ccc([N+](=O)[O-])cc3c1CC(=O)N2  remaining signal (CDK9 with cyclin K; cell-free assay; 0.5 µM): 23.7%
CC(=O)N1CCC(c2ccc(C(=O)NC(=N)N)cc2C(F)(F)F)CC1  remaining binding (CDK9; cell-free assay; competition with immobilised ligand; 1 µM): 100%
Nc1ncnc2occ(-c3ccc(NC(=O)Nc4cc(C(F)(F)F)ccc4F)cc3)c12  remaining signal (CDK9; cell-free assay; inhibitor; 20 µM): 0.15%
Cc1nc(C2CCN(C(=O)c3ccc(OC(F)(F)F)cc3N)CC2)c2ncc(N3CCN(C)CC3)cc2n1  remaining binding (CDK9; cell-free assay; competition with immobilised ligand; 1 µM): 79%
COc1cc(-c2cc(-c3ccc(N4CCNCC4)cc3)cnc2C)cc(OC)c1OC  inhibition (CDK9 with cyclin T1; enzyme activity; inhibitor; 0.1 µM): 3%
